These results are taken from ChEMBL document CHEMBL1149323, “Synthesis and evaluation of dihydropyrroloquinolines that selectively antagonize P-glycoprotein” (J Med Chem, 2004).

Where “and” joins values, the source holds several entries; their conditions need not be identical. Equal entries are not always repeated.

In series [1] the test system is MCF7. As to the kind of experiment: Toxicity was determined against of MCF-7 cells at a dose of 10 ug/mL. In kind it is cell-based. The settings on record: human. In outline:
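Drug-sensitive MCF-7 cells exposed to 10 μg/mL compound for 48 h, in triplicate, with 1% ethanol solvent controls. Percentage of cells killed = percentage decrease in sulforhodamine B binding (570 nm) relative to control cultures.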

Series [2] has as its target T1, ATP-dependent translocase ABCB1 (Homo sapiens, UniProt P08183). Nature of the series: Pgp antagonism was determined percentage of NCI/ADR cells surviving in the absence of vinblastine/percentage of NCI/ADR cells surviving in the presence of vinblastine. In kind it is functional, cell-based. In outline: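 Modulator at 10 μg/mL tested with or without 50 nM vinblastine for 48 h, in triplicate. Survival read by sulforhodamine B at 570 nm against ethanol (1%) controls. Score = % survival without vinblastine / % survival with vinblastine.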

Series [3] addresses Multidrug resistance-associated protein 1 (Homo sapiens, UniProt P33527). Nature of the series: MRP1 antagonism was determined percentage of MCF-7/VP cells surviving in the absence of vincristine/percentage of MCF-7/VP cells surviving in the presence of vincristine. In kind it is functional. In outline:
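MCF-7/VP cells in RPMI 1640 with 10% FBS. Modulator at 10 μg/mL tested with or without 1 nM vincristine for 48 h, in triplicate. Sulforhodamine B read-out at 570 nm. Score = % survival without vincristine / % survival with vincristine; a score above 1.0 indicates chemosensitization.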

Series [4] in a line: Ratio of the Pgp to that of MRP1 was determined. It is filed as functional.
A short description of series [5]: Compound was evaluated for broad range of antagonistic activity against multi drug resistance-related protein (MRP) value expressed as IC20. It is filed as functional. On the set-up: unit not given here.
Series [6] concerns the target T1, ATP-dependent translocase ABCB1. Nature of the series: Compound was evaluated for broad range of antagonistic activity against P-glycoprotein (Pgp) value expressed as IC20. It is filed as functional.
Series [7] concerns MCF-7 (Homo sapiens). Nature of the series: Toxicity against MCF-7 cells.

Sequence of Multidrug resistance-associated protein 1 (P33527 whole entry): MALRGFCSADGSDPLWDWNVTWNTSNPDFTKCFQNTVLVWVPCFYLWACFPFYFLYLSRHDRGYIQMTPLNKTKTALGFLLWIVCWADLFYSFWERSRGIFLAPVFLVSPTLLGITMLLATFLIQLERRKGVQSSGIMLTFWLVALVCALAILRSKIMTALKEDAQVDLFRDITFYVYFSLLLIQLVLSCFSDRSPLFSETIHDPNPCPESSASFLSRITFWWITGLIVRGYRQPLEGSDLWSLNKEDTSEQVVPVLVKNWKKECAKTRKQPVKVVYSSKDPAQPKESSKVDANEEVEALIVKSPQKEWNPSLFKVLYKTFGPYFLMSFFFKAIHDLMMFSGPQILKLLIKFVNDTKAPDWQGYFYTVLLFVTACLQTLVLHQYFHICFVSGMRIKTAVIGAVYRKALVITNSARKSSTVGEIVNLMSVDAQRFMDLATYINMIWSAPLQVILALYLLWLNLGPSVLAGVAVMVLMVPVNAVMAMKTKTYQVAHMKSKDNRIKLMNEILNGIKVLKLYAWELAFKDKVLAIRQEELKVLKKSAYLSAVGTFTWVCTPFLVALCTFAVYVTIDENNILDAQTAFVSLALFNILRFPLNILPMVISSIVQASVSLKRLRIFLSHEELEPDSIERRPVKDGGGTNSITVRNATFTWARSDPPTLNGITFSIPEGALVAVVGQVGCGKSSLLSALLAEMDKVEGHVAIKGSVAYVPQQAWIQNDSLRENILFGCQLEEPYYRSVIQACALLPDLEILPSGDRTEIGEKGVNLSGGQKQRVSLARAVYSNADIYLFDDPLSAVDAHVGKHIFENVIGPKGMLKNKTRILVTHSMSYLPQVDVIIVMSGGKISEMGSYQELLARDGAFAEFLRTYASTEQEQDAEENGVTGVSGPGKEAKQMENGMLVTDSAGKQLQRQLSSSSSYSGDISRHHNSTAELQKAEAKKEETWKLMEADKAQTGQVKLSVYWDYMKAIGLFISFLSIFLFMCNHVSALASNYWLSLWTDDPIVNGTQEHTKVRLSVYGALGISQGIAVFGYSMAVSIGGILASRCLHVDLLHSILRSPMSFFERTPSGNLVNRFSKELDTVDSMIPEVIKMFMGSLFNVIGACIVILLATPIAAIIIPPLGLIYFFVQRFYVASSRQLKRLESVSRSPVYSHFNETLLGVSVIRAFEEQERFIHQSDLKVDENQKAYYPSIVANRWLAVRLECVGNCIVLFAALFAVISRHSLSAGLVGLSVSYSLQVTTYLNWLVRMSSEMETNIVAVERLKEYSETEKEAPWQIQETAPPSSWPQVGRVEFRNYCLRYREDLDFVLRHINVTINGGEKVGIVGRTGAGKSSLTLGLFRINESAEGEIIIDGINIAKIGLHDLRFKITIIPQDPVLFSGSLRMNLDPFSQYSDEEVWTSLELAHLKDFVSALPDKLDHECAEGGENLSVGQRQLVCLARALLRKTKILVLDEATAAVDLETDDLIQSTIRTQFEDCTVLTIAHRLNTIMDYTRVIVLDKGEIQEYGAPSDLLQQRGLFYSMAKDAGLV
T1 sequence (P08183 whole entry): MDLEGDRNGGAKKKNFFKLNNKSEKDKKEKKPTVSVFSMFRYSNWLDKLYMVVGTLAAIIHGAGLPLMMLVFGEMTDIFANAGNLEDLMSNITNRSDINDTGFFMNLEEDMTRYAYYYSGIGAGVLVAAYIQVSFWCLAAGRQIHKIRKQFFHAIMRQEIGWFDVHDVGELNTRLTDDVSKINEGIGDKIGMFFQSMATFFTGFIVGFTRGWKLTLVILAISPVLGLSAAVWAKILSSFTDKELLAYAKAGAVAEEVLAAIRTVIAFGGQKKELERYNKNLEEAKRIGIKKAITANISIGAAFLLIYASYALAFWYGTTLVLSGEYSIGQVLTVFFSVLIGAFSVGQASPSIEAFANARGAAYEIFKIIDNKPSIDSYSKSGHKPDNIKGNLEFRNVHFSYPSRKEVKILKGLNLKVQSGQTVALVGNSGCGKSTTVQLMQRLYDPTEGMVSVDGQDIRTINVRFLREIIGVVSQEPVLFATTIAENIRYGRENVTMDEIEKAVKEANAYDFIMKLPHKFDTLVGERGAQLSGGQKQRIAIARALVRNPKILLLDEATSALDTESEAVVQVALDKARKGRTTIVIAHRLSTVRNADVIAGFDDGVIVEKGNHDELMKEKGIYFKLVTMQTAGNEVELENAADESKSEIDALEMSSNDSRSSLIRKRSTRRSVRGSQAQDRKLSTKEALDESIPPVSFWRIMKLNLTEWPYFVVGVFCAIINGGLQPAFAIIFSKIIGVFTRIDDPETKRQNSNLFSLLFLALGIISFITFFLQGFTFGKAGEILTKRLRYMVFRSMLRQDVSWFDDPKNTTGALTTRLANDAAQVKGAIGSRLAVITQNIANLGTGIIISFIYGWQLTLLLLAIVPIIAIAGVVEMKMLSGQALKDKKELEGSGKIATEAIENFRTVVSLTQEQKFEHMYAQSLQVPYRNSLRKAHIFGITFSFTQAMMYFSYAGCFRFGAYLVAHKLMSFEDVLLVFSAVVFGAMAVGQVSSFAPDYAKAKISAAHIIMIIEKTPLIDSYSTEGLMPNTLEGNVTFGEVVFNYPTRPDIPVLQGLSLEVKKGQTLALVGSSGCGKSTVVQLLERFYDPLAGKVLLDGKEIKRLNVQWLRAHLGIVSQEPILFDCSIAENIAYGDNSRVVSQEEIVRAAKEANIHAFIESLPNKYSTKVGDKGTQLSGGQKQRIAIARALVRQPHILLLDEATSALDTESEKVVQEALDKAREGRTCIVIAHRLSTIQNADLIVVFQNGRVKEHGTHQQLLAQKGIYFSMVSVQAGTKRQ

In series [1], `CN1CCN(CC(=O)Nc2c3c(nc4ccccc24)N(Cc2ccccc2)CC3)CC1` gave a Toxicity of 21%. In addition, the Ratio in series [2] was 7.5; in series [3], 1.1; in series [4] it was 6.8.

On to `Nc1c2c(nc3ccccc13)N(Cc1ccccc1)CC2`, for which the Activity in series [5] and in series [6] was 1 in each case. Besides, the Toxicity in series [1] is 47%; in series [7], 6.2 µM. Moreover, the Ratio in series [2] came out at 3.1; in series [3] it was 1; in series [4], 3.1.

Consider `Cc1cc(C)c2c(N)c3c(nc2c1)N(Cc1ccccc1)CC3`, for which, in series [1], the Toxicity turned out to be 49%. Besides, the Ratio in series [2] came to 3.6; in series [3], 1.4; in series [4] it was 2.6.

`Nc1c2c(nc3cc(Br)ccc13)N(Cc1ccccc1)CC2`: the Toxicity in series [1] is on record as 94%. Further, the Ratio amounted to 1.7 in series [2], 1.3 in series [3] and 1.3 in series [4].

`CCCCN(CCCC)CC(=O)Nc1c2c(nc3ccccc13)N(C)CC2` returned a Toxicity in series [1] of 50%. Besides, the Ratio in series [2] was determined as 4.2; in series [3] it was 1.3; in series [4] it was 3.2.

For the compound `Fc1cccc(CNc2c3c(nc4ccccc24)N(Cc2ccccc2)CC3)c1`, the Activity in series [5] turned out to be 0.7; in series [6] it was 1.2. For the same compound, the Toxicity in series [7] is above 65 µM.

In turn, `Nc1c2c(nc3cc(Br)ccc13)N(C1CCCCC1)CC2` yielded a Toxicity in series [1] of 99%. Also, the Ratio in series [2], in series [3] and in series [4] was 1 in each case.

Regarding `CC(C)(C)NCC(=O)Nc1c2c(nc3ccccc13)N(Cc1ccccc1)CC2`, in series [1], the Toxicity is given as 29%. Besides, the figures for the Ratio in series [2], in series [3] and in series [4] were 12, 0.9 and 13, respectively.

In series [1], `CN1CCc2c1nc1ccccc1c2NC(=O)CCc1cc(C(C)(C)C)c(O)c(C(C)(C)C)c1` registered a Toxicity of 99%. In addition, the Ratio in series [2], in series [3] and in series [4] was 1 throughout.

`CN1CCc2c1nc1ccccc1c2/N=C(/c1ccccc1)N1CCCCC1`: in series [1], the Toxicity was found to be 58%. Further, the Ratio in series [2] came to 2.4; in series [3], 1; in series [4], 2.4.

Turning to `CN1CCc2c1nc1ccccc1c2NC(=O)CNC(C)(C)C`, in series [1], the Toxicity is on record as 28%. In addition, the Ratio in series [2] was determined as 3.2; in series [3], 1.2; in series [4] it was 2.7.

In the case of `Cc1ccc2nc3c(c(N)c2c1)CCN3Cc1ccccc1`, the Toxicity in series [1] turned out to be 81%. The Ratio in series [2] worked out at 1.5; in series [3] it was 1.2; in series [4], 1.3.

With `O=C(Nc1c2c(nc3ccccc13)N(Cc1cccc(Cl)c1)CC2)C12CC3CC(CC(C3)C1)C2`, the Toxicity in series [1] is recorded as 33%. Moreover, the results for the Ratio in series [2], in series [3] and in series [4] were 1.2, 1.2 and 1, respectively.

The compound `CCCCN1CCc2c1nc1cc(Br)ccc1c2N` came in with a Toxicity in series [1] of 98%. Moreover, the values for the Ratio in series [2], in series [3] and in series [4] were 1.1, 1 and 1.1, respectively.

In the case of `CN1CCc2c1nc1ccccc1c2NC(=O)CNCCc1ccc(O)cc1`, in series [1], the Toxicity was found to be 21%. For the same compound, the values for the Ratio in series [2], in series [3] and in series [4] were 1.7, 1.4 and 1.2, respectively.

`CN1CCc2c1nc1ccccc1c2NC(=O)CN1CCCCC1` displayed a Toxicity in series [1] of 51%. Besides, the Ratio was 4.1 in series [2], 1.2 in series [3] and 3.4 in series [4].

As for `CCN(CC)CC(=O)Nc1c2c(nc3ccccc13)N(C)CC2`, in series [1], the Toxicity is 30%. Further, the values for the Ratio in series [2], in series [3] and in series [4] were 6, 1.2 and 5, respectively.

Compound `Nc1c2c(nc3ccccc13)N(c1ccccc1)CC2` came in with a Toxicity in series [1] of 52%. The Ratio in series [2] came to 2.7; in series [3] it was 1.1; in series [4], 2.5.

With `O=C(Nc1c2c(nc3ccccc13)N(Cc1ccccc1)CC2)c1ccc(F)c(C(F)(F)F)c1`, the Activity in series [5] was 0.9; in series [6] it was 4.9. In addition, the Toxicity in series [7] amounted to 19 µM.

Take `CCOC(=O)CNc1c2c(nc3ccccc13)N(Cc1ccccc1)CC2`: the Activity in series [5] and in series [6] was 0.9 in each case. In series [7], this compound showed a Toxicity of 33 µM.

`CC(C)(C)c1cc(CCC(=O)Nc2c3c(nc4ccccc24)N(Cc2ccccc2)CC3)cc(C(C)(C)C)c1O` registered a Toxicity in series [1] of 50%. The Ratio in series [2] was 13.2; in series [3] it was 1.2; in series [4] it was 11.

In series [1], `Nc1c2c(nc3ccccc13)N(C1CCCCC1)CC2` gave a Toxicity of 97%. The Ratio in series [2] came out at 0.8; in series [3], 0.6; in series [4], 1.3.

In the case of `CCC(=O)Nc1c2c(nc3ccccc13)N(C)CC2`, the Ratio in series [4] was 1.6.

`CN1CCc2c1nc1ccccc1c2NC(=O)Cc1ccccc1`: the Ratio in series [4] is 5.6.

For `COc1cc(CNc2c3c(nc4ccccc24)N(Cc2ccccc2)CC3)cc(OC)c1`, the Activity in series [5] came to 0.9; in series [6], 1.4. Moreover, the Toxicity in series [7] stood at 47 µM.

`CN1CCc2c1nc1ccccc1c2NC(=O)C12CC3CC(CC(C3)C1)C2`: in series [1], the Toxicity was 29%. For the same compound, the Ratio in series [2] amounted to 4.7; in series [3], 0.9; in series [4] it was 5.2.

As for `O=C(Nc1c2c(nc3ccccc13)N(Cc1ccccc1)CC2)c1c(F)ccc(F)c1F`, the figures for the Activity in series [5] and in series [6] were 1 and 3.1, respectively. The same compound showed a Toxicity in series [7] above 58 µM.

Regarding `Cc1ccc2c(N)c3c(nc2c1)N(Cc1ccccc1)CC3`, the Toxicity in series [1] was 77% and 98%. Moreover, the Ratio in series [2] was 1.6 and 0.7; in series [3] it was 1.7 and 1; in series [4] it was 0.9 and 0.7.

`CC(C)NCC(=O)Nc1c2c(nc3ccccc13)N(Cc1ccccc1)CC2`: the Toxicity in series [1] was found to be 45%. The Ratio in series [2] was 13; in series [3], 1; in series [4], 13.

Take `O=C(Nc1c2c(nc3ccccc13)N(Cc1ccccc1)CC2)c1c(F)cccc1C(F)(F)F`: the Activity was 0.9 in series [5] and 2.5 in series [6]. This compound also had a Toxicity in series [7] of 13 µM.

In turn, `CN1CCc2c1nc1cc(Br)ccc1c2N` gave a Toxicity in series [1] of 94%. In addition, the Ratio in series [2] amounted to 1.3; in series [3], 1.6; in series [4], 0.8.

As to `CCN(CC)CC(=O)Nc1c2c(nc3ccccc13)N(Cc1ccccc1)CC2`, the Toxicity in series [1] is recorded as 14%. The Ratio in series [2] worked out at 15; in series [3], 1; in series [4] it was 15.

`Fc1ccc(CNc2c3c(nc4ccccc24)N(Cc2ccccc2)CC3)cc1`: the Activity in series [5] was 0.7; in series [6] it was 1.3. In series [7], the Toxicity is above 65 µM.

The compound `CC(C)NCC(=O)Nc1c2c(nc3ccccc13)N(C)CC2` had a Toxicity in series [1] of 39%. Moreover, the Ratio in series [2] worked out at 1.8; in series [3], 1.4; in series [4], 1.3.
